Measurements from article PMC8248431 (The Febs Journal, 2021).

Assays:
Irpex lacteus F17 DyP = conditions: cited from earlier work
AncDyPD‐b1 D222A = test: Steady-state kinetics of peroxidase activity, AncDyPD-b1 D222A variant; assay type: biochemical; conditions: for n (cooperativity constant): cooperativity model, 25 °C, H2O2 with ABTS as electron donor
How it was run: (§1)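 Purified untagged (SUMO-cleaved) mutant ancestral DyP, expressed in E. coli. H2O2 varied at 25 °C in 50 mM sodium citrate at the ABTS optimal pH 3.0. ABTS was held at its maximum-activity level below substrate inhibition: 10 µM for D222A, D222E and R390K-D222E, 25 µM for R390K, and 50 µM for R390A. Reactions were started with 50–500 nM enzyme, raised to 2.0 µM if activity was low.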

AncDyPD‐b1 R390K = test: Steady-state kinetics of peroxidase activity, AncDyPD-b1 R390K variant; assay type: biochemical; conditions: cooperativity model; 25 °C; H2O2 with ABTS as electron donor
How it was run: as §1

AncDyPD‐b1 R390A = test: Steady-state kinetics of peroxidase activity, AncDyPD-b1 R390A variant; assay type: biochemical; conditions: cooperativity model; 25 °C; H2O2 with ABTS as electron donor
How it was run: as §1

AncDyPD‐b1 D222E = test: Steady-state kinetics of peroxidase activity, AncDyPD-b1 D222E variant; assay type: biochemical; conditions: cooperativity model; 25 °C; H2O2 with ABTS as electron donor
How it was run: as §1

AncDyPD‐b1 R390K‐D222E = test: Steady-state kinetics of peroxidase activity, AncDyPD-b1 R390K-D222E variant; assay type: biochemical; conditions: cooperativity model; 25 °C; H2O2 with ABTS as electron donor
How it was run: as §1

FtrDyP = test: Mn2+ oxidation by FtrDyP; assay type: biochemical, Funalia (Coriolopsis) trogii; conditions: Mn^2+ substrate
AncDyPD‐b1 = test: Sulfoxidation; assay type: biochemical; conditions: 17, 25, and 30 °C, 36 h, pH 3.5, 1.0 mM H2O2, 2.5 mM thioanisole

Row | Compound | Km (Irpex lacteus F17 DyP) | k cat (Irpex lacteus F17 DyP) | n (cooperativity constant) (AncDyPD‐b1 R390K) | n (cooperativity constant) (AncDyPD‐b1 R390A) | n (cooperativity constant) (AncDyPD‐b1 D222E) | n (cooperativity constant) (AncDyPD‐b1 R390K‐D222E) | n (cooperativity constant) (AncDyPD‐b1 D222A) | further results
1 | CCn1c(=NN=c2sc3cc(S(=O)(=O)O)ccc3n2CC)sc2cc(S(=O)(=O)O)ccc21 [ABTS, 2,2'‐azino‐bis(3‐ethylbenzothiazoline‐6‐sulfonic acid)] | 62 µM | 8356 s⁻¹ | – | – | – | – | – | fold decrease of KM versus WT (AncDyPD‐b1 D222A; ABTS oxidation, D222A vs WT): 80 fold; fold lower k cat than WT (AncDyPD‐b1 D222A; ABTS oxidation, D222A vs WT): 150 fold
2 | OO [H2O2, hydrogen peroxide] | – | – | 1.2 | 1 | 1.4 | 2.2 | 1 | –
3 | O=S(=O)([O-])[O-].[Mn+2] [Mn^2+, MnSO4] | – | – | – | – | – | – | – | efficiency of FtrDyP relative to AncDyPD‐b1 (FtrDyP): 500 times
4 | Nc1c(N=Nc2ccc(S(=O)(=O)CCOS(=O)(=O)[O-])cc2)c(S(=O)(=O)[O-])cc2cc(S(=O)(=O)[O-])c(N=Nc3ccc(S(=O)(=O)CCOS(=O)(=O)[O-])cc3)c(O)c12.[Na+].[Na+].[Na+].[Na+] [RB5, Reactive Black 5] | – | – | 2.1 | 1 | 2.2 | 2.3 | 2.8 | –
5 | Nc1c(S(=O)(=O)[O-])cc(Nc2cccc(S(=O)(=O)CCOS(=O)(=O)[O-])c2)c2c1C(=O)c1ccccc1C2=O.[Na+].[Na+] [RB19, Reactive Blue 19] | 133 µM | 5345 s⁻¹ | – | – | – | – | – | –
6 | CSc1ccccc1 [thioanisole] | – | – | – | – | – | – | – | conversion (peroxygenase activity, sulfoxidation) (AncDyPD‐b1): no conversion
